# Laboratory results taken from ChEMBL document CHEMBL5247575 (J Med Chem, 2018).
# Tested on: Klebsiella pneumoniae
# Assay: Synergistic antibacterial activity against Klebsiella pneumoniae 660/1568 producing KPC-3 assessed as meropenem MIC at 8 ug/ml by broth microdilution method
# Type: functional
# Conditions: dose 8 µg/ml
# Method in brief: (§1)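 Broth microdilution per CLSI guidelines, using custom frozen panels. […] Each partner drug was also tested alone. MICs were run in triplicate and the modal value is reported.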
row,Compound,MIC
1,O=C(NNC(=O)[C@@H]1CC[C@@H]2CN1C(=O)N2OS(=O)(=O)O)[C@@H]1CCNC1,≤ 0.12 µg/mL

# Tested on: Klebsiella pneumoniae
# Assay: Synergistic antibacterial activity against Klebsiella pneumoniae jefferson 1775 producing OXA-48 assessed as meropenem MIC at 4 ug/ml by broth microdilution method
# Type: functional
# Conditions: dose 4 µg/ml
row,Compound,MIC
1,O=C(NNC(=O)[C@@H]1CC[C@@H]2CN1C(=O)N2OS(=O)(=O)O)[C@@H]1CCNC1,≤ 0.12 µg/mL

# Tested on: Klebsiella pneumoniae
# Assay: Synergistic antibacterial activity against Klebsiella pneumoniae 729/1679 producing KPC-3 assessed as meropenem MIC at 8 ug/ml by broth microdilution method
# Type: functional
# Conditions: dose 8 µg/ml
# Method in brief: as §1
row,Compound,MIC
1,O=C(NNC(=O)[C@@H]1CC[C@@H]2CN1C(=O)N2OS(=O)(=O)O)[C@@H]1CCNC1,≤ 0.12 µg/mL

# Tested on: Acinetobacter baumannii
# Assay: Synergistic antibacterial activity against Acinetobacter baumannii PR408 producing OXA-24/40 assessed as meropenem MIC at 8 ug/ml by broth microdilution method
# Type: functional
# Conditions: dose 8 µg/ml
row,Compound,MIC
1,O=C(NNC(=O)[C@@H]1CC[C@@H]2CN1C(=O)N2OS(=O)(=O)O)[C@@H]1CCNC1,> 16 µg/mL

# Tested on: Klebsiella pneumoniae
# Assay: Synergistic antibacterial activity against Klebsiella pneumoniae jefferson 1775 producing OXA-48 assessed as cefepime MIC at 4 ug/ml by broth microdilution method
# Type: functional
# Conditions: dose 4 µg/ml
row,Compound,MIC
1,O=C(NNC(=O)[C@@H]1CC[C@@H]2CN1C(=O)N2OS(=O)(=O)O)[C@@H]1CCNC1,≤ 0.12 µg/mL

# Tested on: Escherichia coli
# Assay: Synergistic antibacterial activity against Escherichia coli DH10B transfected with pBC SK (-) KPC-2 assessed as meropenem MIC at 4 ug/ml by broth microdilution method
# Type: functional
# Conditions: dose 4 µg/ml
row,Compound,MIC
1,O=C(NNC(=O)[C@@H]1CC[C@@H]2CN1C(=O)N2OS(=O)(=O)O)[C@@H]1CCNC1,≤ 0.12 µg/mL

# Tested on: Acinetobacter baumannii
# Assay: Synergistic antibacterial activity against Acinetobacter baumannii PR476 producing OXA-24/40 assessed as cefepime MIC at 4 ug/ml by broth microdilution method
# Type: functional
# Conditions: dose 4 µg/ml
row,Compound,MIC
1,O=C(NNC(=O)[C@@H]1CC[C@@H]2CN1C(=O)N2OS(=O)(=O)O)[C@@H]1CCNC1,1 µg/mL

# Tested on: Escherichia coli
# Assay: Synergistic antibacterial activity against Escherichia coli DH10B transfected with pBR322-catI-KPC-2 assessed as meropenem MIC at 8 ug/ml by broth microdilution method
# Type: functional
# Conditions: dose 8 µg/ml
# Method in brief: as §1
row,Compound,MIC
1,O=C(NNC(=O)[C@@H]1CC[C@@H]2CN1C(=O)N2OS(=O)(=O)O)[C@@H]1CCNC1,≤ 0.12 µg/mL

# Tested on: Klebsiella pneumoniae
# Assay: Synergistic antibacterial activity against Klebsiella pneumoniae 977/1916 producing KPC-3 assessed as cefepime MIC at 8 ug/ml by broth microdilution method
# Type: functional
# Conditions: dose 8 µg/ml
row,Compound,MIC
1,O=C(NNC(=O)[C@@H]1CC[C@@H]2CN1C(=O)N2OS(=O)(=O)O)[C@@H]1CCNC1,≤ 0.12 µg/mL

# Tested on: Klebsiella pneumoniae
# Assay: Synergistic antibacterial activity against Klebsiella pneumoniae 1398/2291 producing KPC-3 assessed as cefepime MIC at 8 ug/ml by broth microdilution method
# Type: functional
# Conditions: dose 8 µg/ml
# Method in brief: as §1
row,Compound,MIC
1,O=C(NNC(=O)[C@@H]1CC[C@@H]2CN1C(=O)N2OS(=O)(=O)O)[C@@H]1CCNC1,≤ 0.12 µg/mL

# Tested on: Klebsiella pneumoniae
# Assay: Synergistic antibacterial activity against Klebsiella pneumoniae 660/1568 producing KPC-3 assessed as cefepime MIC at 4 ug/ml by broth microdilution method
# Type: functional
# Conditions: dose 4 µg/ml
# Method in brief: as §1
row,Compound,MIC
1,O=C(NNC(=O)[C@@H]1CC[C@@H]2CN1C(=O)N2OS(=O)(=O)O)[C@@H]1CCNC1,≤ 0.12 µg/mL

# Tested on: Klebsiella pneumoniae
# Assay: Synergistic antibacterial activity against Klebsiella pneumoniae NY BS producing OXA-232 assessed as cefepime MIC at 8 ug/ml by broth microdilution method
# Type: functional
# Conditions: dose 8 µg/ml
row,Compound,MIC
1,O=C(NNC(=O)[C@@H]1CC[C@@H]2CN1C(=O)N2OS(=O)(=O)O)[C@@H]1CCNC1,≤ 0.12 µg/mL

# Tested on: Bacteria
# Assay: Inhibition of bacteria ADC-7 assessed as Koff rate using nitrocefin as substrate incubated for 30 mins
# Conditions: not given
row,Compound,K
1,O=C(NNC(=O)[C@@H]1CC[C@@H]2CN1C(=O)N2OS(=O)(=O)O)[C@@H]1CCNC1,9 10^-4/s

# Tested on: Acinetobacter baumannii
# Assay: Synergistic antibacterial activity against Acinetobacter baumannii PR476 producing OXA-24/40 assessed as meropenem MIC at 8 ug/ml by broth microdilution method
# Type: functional
# Conditions: dose 8 µg/ml
row,Compound,MIC
1,O=C(NNC(=O)[C@@H]1CC[C@@H]2CN1C(=O)N2OS(=O)(=O)O)[C@@H]1CCNC1,0.25 µg/mL

# Tested on: Klebsiella pneumoniae
# Assay: Synergistic antibacterial activity against Klebsiella pneumoniae 1315/2198 producing KPC-3 assessed as cefepime MIC at 8 ug/ml by broth microdilution method
# Type: functional
# Conditions: dose 8 µg/ml
# Method in brief: as §1
row,Compound,MIC
1,O=C(NNC(=O)[C@@H]1CC[C@@H]2CN1C(=O)N2OS(=O)(=O)O)[C@@H]1CCNC1,≤ 0.12 µg/mL

# Tested on: Pseudomonas aeruginosa
# Assay: Synergistic antibacterial activity against Pseudomonas aeruginosa 795 assessed as cefepime MIC at 4 ug/ml by broth microdilution method
# Type: functional
# Conditions: dose 4 µg/ml
row,Compound,MIC
1,O=C(NNC(=O)[C@@H]1CC[C@@H]2CN1C(=O)N2OS(=O)(=O)O)[C@@H]1CCNC1,0.5 µg/mL

# Tested on: Klebsiella pneumoniae
# Assay: Synergistic antibacterial activity against Klebsiella pneumoniae 729/1679 producing KPC-3 assessed as meropenem MIC at 4 ug/ml by broth microdilution method
# Type: functional
# Conditions: dose 4 µg/ml
# Method in brief: as §1
row,Compound,MIC
1,O=C(NNC(=O)[C@@H]1CC[C@@H]2CN1C(=O)N2OS(=O)(=O)O)[C@@H]1CCNC1,0.25 µg/mL

# Tested on: Escherichia coli
# Assay: Synergistic antibacterial activity against Escherichia coli DH10B assessed as meropenem MIC at 4 ug/ml by broth microdilution method
# Type: functional
# Conditions: dose 4 µg/ml
row,Compound,MIC
1,O=C(NNC(=O)[C@@H]1CC[C@@H]2CN1C(=O)N2OS(=O)(=O)O)[C@@H]1CCNC1,≤ 0.12 µg/mL
